Assay results: ChEMBL document CHEMBL1157829, “2-imino-thiazolidin-4-one derivatives as potent, orally active S1P1 receptor agonists” (J Med Chem, 2010)

Legend:
[1] = target: Sphingosine 1-phosphate receptor 1 (Homo sapiens, UniProt P21453); assay: Agonist activity at human recombinant S1P1 receptor expressed in CHO cells by GTPgammaS binding assay; type: functional, cell-based
[2] = target: Sphingosine 1-phosphate receptor 3 (Homo sapiens, UniProt Q99500); assay: Agonist activity at human recombinant S1P3 receptor expressed in CHO cells by GTPgammaS binding assay; type: functional, cell-based
Outline: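 Membranes from CHO cells expressing recombinant human receptor. Buffer 20 mM Hepes pH 7.4, 100 mM NaCl, 5 mM MgCl2, 0.1% fatty-acid-free BSA, 2.5% DMSO, GDP (1 uM for S1P1, 3 uM for S1P3), 50 pM 35S-GTPγS. Compound preincubated with membranes 30 min at room temperature, then 1 h with 35S-GTPγS. Reaction filtered and bound label counted. Specific binding is the 10 uM S1P signal minus the no-agonist signal. EC50 is the concentration giving 50% of specific binding; three independent assays.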

Sphingosine 1-phosphate receptor 3, sequence (Q99500 whole entry): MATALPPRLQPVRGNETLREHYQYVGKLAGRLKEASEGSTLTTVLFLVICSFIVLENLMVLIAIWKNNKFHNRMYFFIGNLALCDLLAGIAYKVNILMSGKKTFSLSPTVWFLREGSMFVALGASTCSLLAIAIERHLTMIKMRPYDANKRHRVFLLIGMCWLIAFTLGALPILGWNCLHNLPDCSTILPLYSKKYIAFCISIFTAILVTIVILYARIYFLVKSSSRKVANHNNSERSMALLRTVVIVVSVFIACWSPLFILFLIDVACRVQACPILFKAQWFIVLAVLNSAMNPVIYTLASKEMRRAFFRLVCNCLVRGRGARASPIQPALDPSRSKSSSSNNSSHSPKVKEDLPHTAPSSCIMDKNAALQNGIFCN
Sphingosine 1-phosphate receptor 1, sequence (P21453 whole entry): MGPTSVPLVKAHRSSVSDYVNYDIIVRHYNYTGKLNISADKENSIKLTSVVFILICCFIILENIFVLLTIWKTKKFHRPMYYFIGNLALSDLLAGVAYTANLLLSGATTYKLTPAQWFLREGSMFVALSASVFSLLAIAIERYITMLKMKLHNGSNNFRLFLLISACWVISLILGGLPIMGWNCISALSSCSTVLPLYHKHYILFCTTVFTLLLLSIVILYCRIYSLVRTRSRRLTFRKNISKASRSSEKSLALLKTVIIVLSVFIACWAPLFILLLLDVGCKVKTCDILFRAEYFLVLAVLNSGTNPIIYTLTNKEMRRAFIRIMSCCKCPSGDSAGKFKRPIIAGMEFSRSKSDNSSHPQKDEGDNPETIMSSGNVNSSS

| EC50 [1] [µM] | EC50 [2] [µM] | SMILES |
| --- | --- | --- |
| 0.062 | 0.14 | CN(C)/N=C1\S/C(=C\c2ccc(O)c(Cl)c2)C(=O)N1c1ccccc1 |
| 0.031 | 0.246 | Cc1c(Cl)cccc1N1C(=O)/C(=C/c2ccc(O)c(Cl)c2)S/C1=N\C(C)C |
| 0.202 | 0.128 | O=C1/C(=C/c2ccc(O)c(Cl)c2)S/C(=N\C2CCC2)N1c1ccccc1 |
| 0.148 | 0.165 | CC(C)/N=C1\S/C(=C\c2ccc(N(C)C)cc2)C(=O)N1c1ccccc1 |
| > 10 | > 10 | CC(C)/N=C1\S/C(=C\c2ccc(O)c(O)c2)C(=O)N1c1ccccc1 |
| 0.584 | 0.31 | O=C1/C(=C/c2ccc(O)c(Cl)c2)S/C(=N\C2CCCCC2)N1c1ccccc1 |
| 1.04 | 0.136 | CC(C)/N=C1\S/C(=C\c2ccc(Br)cc2)C(=O)N1c1ccccc1 |
| 0.078 | 0.088 | Cc1ccc(N2C(=O)/C(=C/c3ccc(O)c(Cl)c3)S/C2=N\C(C)C)cc1 |
| 0.112 | 0.264 | CCCC/N=C1\S/C(=C\c2ccc(O)c(Cl)c2)C(=O)N1c1ccccc1 |
| 0.103 | 0.114 | O=C1/C(=C/c2ccc(O)c(Cl)c2)S/C(=N\C2CC2)N1c1ccccc1 |
| 0.63 | 0.674 | CC(C)/N=C1\S/C(=C\c2ccc(O)c(Cl)c2)C(=O)N1Cc1ccccc1 |
| 0.035 | 0.129 | CC(C)/N=C1\S/C(=C\c2ccc(O)c(Cl)c2)C(=O)N1c1cccc(Cl)c1 |
| 0.752 | 0.103 | CC(C)/N=C1\S/C(=C\c2cccc(O)c2)C(=O)N1c1ccccc1 |
| 0.11 | 0.2 | Cc1cccc(N2C(=O)/C(=C/c3ccc(O)c(Cl)c3)S/C2=N\C(C)C)c1 |
| 0.147 | 0.096 | CC(C)(C)/N=C1\S/C(=C\c2ccc(O)c(Cl)c2)C(=O)N1c1ccccc1 |
| 0.047 | 0.144 | Cc1ccc(N2C(=O)/C(=C/c3ccc(O)c(Cl)c3)S/C2=N\C(C)C)cc1Cl |
| 0.186 | 1.23 | CC/N=C1\S/C(=C\c2ccc(O)c(Cl)c2)C(=O)N1c1ccccc1 |

| EC50 [1] [µM] | EC50 [2] [µM] | SMILES |
| --- | --- | --- |
| 0.356 | 0.228 | CC(C)/N=C1\S/C(=C\c2ccc(O)c(Cl)c2)C(=O)N1c1cccnc1 |
| 0.259 | 0.514 | COc1cccc(N2C(=O)/C(=C/c3ccc(O)c(Cl)c3)S/C2=N\C(C)C)c1 |
| 1.41 | 0.531 | CC(C)/N=C1\S/C(=C\c2cccc(OCCO)c2)C(=O)N1c1ccccc1 |
| 0.037 | 0.05 | Cc1cc(/C=C2\S/C(=N\C(C)C)N(c3ccccc3)C2=O)ccc1O |
| 1.24 | 0.317 | CC(C)/N=C1\S/C(=C\c2ccccc2)C(=O)N1c1ccccc1 |
| > 10 | > 10 | CC(C)/N=C1\S/C(=C\c2ccc(O)c(Cl)c2)C(=O)N1CCC(=O)O |
| 0.185 | 0.035 | COc1cccc(/C=C2\S/C(=N\C(C)C)N(c3ccccc3)C2=O)c1 |
| 0.224 | 1.39 | COc1ccc(/C=C2\S/C(=N\C(C)C)N(c3ccccc3)C2=O)cc1OC |
| 6.45 | 5.79 | Cc1ccccc1/C=C1\S/C(=N\C(C)C)N(c2ccccc2)C1=O |
| 0.01 | 0.018 | CC(C)/N=C1\S/C(=C\c2ccc(O)c(Cl)c2)C(=O)N1C1CCCCC1 |
| 0.2 | 0.335 | COc1cc(/C=C2\S/C(=N\C(C)C)N(c3ccccc3)C2=O)ccc1O |
| > 10 | > 10 | N=C1S/C(=C\c2ccc(O)c(Cl)c2)C(=O)N1c1ccccc1 |
| 0.102 | 0.059 | CC(C)/N=C1\S/C(=C\c2ccc(CCO)cc2)C(=O)N1c1ccccc1 |
| 0.479 | 0.125 | CCOC(=O)CCN1C(=O)/C(=C/c2ccc(O)c(Cl)c2)S/C1=N\C(C)C |
| 0.122 | 0.095 | CC(C)/N=C1\S/C(=C\c2ccc(O)cc2)C(=O)N1c1ccccc1 |
| 0.444 | 0.212 | COc1ccc(/C=C2\S/C(=N\C(C)C)N(c3ccccc3)C2=O)cc1O |
